Calls of active or inactive are those of the source. No cut-off for these calls is given here.
Assays:
[1] = target: T1, Alcohol dehydrogenase (Equus caballus) (UniProt P00327+P00328); assay: Reversible inhibition of horse liver alcohol dehydrogenase using ethanol as substrate assessed as increase in enzyme activity at 1 mM measured after 40 mins of 100-fold dilution by stopped-flow method in presence of NAD+; set-up: scale not given: the % may be the effect or the level left
Method in brief: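 0.94 μN enzyme was preincubated with 1 mM NAD⁺ and 1 mM pyrazole, then diluted 100-fold into assay mix (0.55 M ethanol, 1.75 mM NAD⁺, pH 9, 25 °C). NAD⁺ reduction followed at 340 nm for 40 min. Rates were taken as tangents at various times and expressed versus the original activity; an apparent first-order dissociation rate constant was derived.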

[2] = target: T1, Alcohol dehydrogenase (Equus caballus); assay: Competitive inhibition of horse liver alcohol dehydrogenase using ethanol as substrate by spectrophotometric titration in presence of 1 mM NAD+
Method in brief: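 Purified horse liver EE isoenzyme, dialysed and gel-filtered free of ethanol; 10 nM enzyme. Ethanol varied at 0.4–2 mM with NAD⁺ fixed at 1 mM, in 33 mM sodium phosphate pH 7, 25 °C. Rates recorded spectrophotometrically. Constants come from fitting to the competitive inhibition equation; errors are standard errors of the fit.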

[3] = target: T1, Alcohol dehydrogenase (Equus caballus); assay: Reversible inhibition of horse liver alcohol dehydrogenase using ethanol as substrate at 1 mM measured after 100-fold dilution in presence of NAD+; set-up: scale not given: the % may be the effect or the level left
Alcohol dehydrogenase = Alcohol dehydrogenase (Equus caballus, UniProt P00327+P00328); assay: Inhibition of horse liver alcohol dehydrogenase using ethanol as substrate assessed as dissociation constant by spectrophotometric titration in presence of 1 mM NAD+
Method in brief: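 Difference titration at 300 nm, 0.1 M sodium phosphate pH 7.0, 25 °C, 1 mM NAD⁺, in a double-sector cuvette (0.438-mm path) against a separated-sector reference. Either 19–27 μM enzyme was titrated with pyrazole, or 100 μM pyrazole was titrated with enzyme. Kd from a Scatchard least-squares fit; SD of three determinations.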

[4] = target: T1, Alcohol dehydrogenase (Equus caballus); assay: Reversible inhibition of horse liver alcohol dehydrogenase using ethanol as substrate assessed as remaining enzyme activity at 1 mM by stopped-flow method in presence of 1 mM NAD+
[5] = target: T1, Alcohol dehydrogenase (Equus caballus); assay: Reversible inhibition of horse liver alcohol dehydrogenase using ethanol as substrate by stopped-flow method in presence of 1 mM NAD+
[6] = target: T1, Alcohol dehydrogenase (Equus caballus); assay: Reversible inhibition of horse liver alcohol dehydrogenase using ethanol as substrate assessed as reduction in enzyme activity at 0.1 mM compound in diluted assay mixture measured after 20 to 40 mins by stopped-flow method in presence of NAD+
[7] = target: T1, Alcohol dehydrogenase (Equus caballus); assay: Inactivation of horse liver alcohol dehydrogenase using ethanol as substrate at 10 to 200 mM up to 5 mins by spectrophotometric titration in presence of 1 mM NAD+
Method in brief: (§1)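 Enzyme (1 mg/mL) incubated with reagent under 5 min in 0.1 M Na₂P₂O₇ adjusted to pH 8.0 with H₃PO₄, 25 °C, with NAD⁺ where stated. Then 10 μL of reaction mixture diluted into 1 mL standard assay mixture, and the initial velocity of NADH production measured. Activity is given relative to the original.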

[8] = target: T1, Alcohol dehydrogenase (Equus caballus); assay: Inactivation of horse liver alcohol dehydrogenase using ethanol as substrate at 200 mM up to 5 mins by spectrophotometric titration; method in brief: as §1
[9] = target: T1, Alcohol dehydrogenase (Equus caballus); assay: Inactivation of horse liver alcohol dehydrogenase using ethanol as substrate at 10 mM up to 5 mins by spectrophotometric titration; method in brief: as §1

Row | SMILES | inhibition [2] | Kd (Alcohol dehydrogenase) [µM] | further results
1 | ClCCc1cc[nH]n1 | Active | 200 | Activity [1]: ≥ 48%; Activity [3]: 10%; Activity [4]: 67%
2 | ClCc1cn[nH]c1 | – | 2.7 | –
3 | Cc1cn[nH]c1 [FOMEPIZOLE] | – | 0.013 | –
4 | c1cn[nH]c1 [PYRAZOLE] | – | 0.2 | Activity [5]: 3 ×10⁵ /M/s
5 | ClCCCc1cc[nH]n1 | Active | 40 | inhibition [6]: 52%; Activity [1]: ≥ 48%; Activity [3]: 10%; Activity [4]: 67%
6 | CC(=O)c1cc[nH]n1 | Active | 5100 | –
7 | OCCc1cn[nH]c1 | – | 0.77 | –
8 | OCCc1cc[nH]n1 | Active | 170 | –
9 | OCCCc1cn[nH]c1 | – | 0.56 | –
10 | OCc1cn[nH]c1 | – | 3.6 | –
11 | ClCCCc1cn[nH]c1 | – | 0.02 | –
12 | OCc1cc[nH]n1 | Active | 150 | –
13 | O=C(O)c1cc[nH]n1 | Active | 6500 | –
14 | Cc1cc[nH]n1 | Active | 125 | –
15 | OCCCc1cc[nH]n1 | Active | 60 | –
16 | ClCc1cc[nH]n1 | Active | – | Activity [7]: inactive; Activity [8]: 98%; Activity [9]: 36%

Reference: ChEMBL document CHEMBL3272109, “3-Substituted pyrazole derivatives as inhibitors and inactivators of liver alcohol dehydrogenase” (J Med Chem, 1979)
